# Data taken from ChEMBL document CHEMBL1126128, “Nonprostanoid prostacyclin mimetics. 3. Structural variations of the diphenyl heterocycle moiety” (J Med Chem, 1992).
# Assays:
# Assay type in all cases: functional
# [1] = Inhibition of ADP-induced aggregation of human blood platelets in plasma
# [2] = Compound was tested for inhibition of ADP-induced aggregation of blood platelets in human platelet rich plasma at >68 uM concentration
# Outline: (§1)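 Human platelet-rich plasma with aggregation triggered by ADP and followed by aggregometry. Each test acid was run at one stated upper concentration, and the read-out is percent inhibition of aggregation at that concentration. Each value is from a single experiment or is the mean of duplicate determinations.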
# [3] = Compound was tested for inhibition of ADP-induced aggregation of blood platelets in human platelet rich plasma at >76 uM concentration; outline: as §1
# [4] = Compound was tested for inhibition of ADP-induced aggregation of blood platelets in human platelet rich plasma at >82 uM concentration; outline: as §1
# [5] = Compound was tested for inhibition of ADP-induced aggregation of blood platelets in human platelet rich plasma at >84 uM concentration; outline: as §1
# [6] = Compound was tested for inhibition of ADP-induced aggregation of blood platelets in human platelet rich plasma at >32 uM concentration; outline: as §1
# [7] = Compound was tested for inhibition of ADP-induced aggregation of blood platelets in human platelet rich plasma at >60 uM concentration; outline: as §1
# [8] = Compound was tested for inhibition of ADP-induced aggregation of blood platelets in human platelet rich plasma at >75 uM concentration; outline: as §1
# [9] = Compound was tested for inhibition of ADP-induced aggregation of blood platelets in human platelet rich plasma at 20 uM concentration; outline: as §1
# [10] = Compound was tested for inhibition of ADP-induced aggregation of blood platelets in human platelet rich plasma at <80 uM concentration; outline: as §1
# [11] = Compound was tested for inhibition of ADP-induced aggregation of blood platelets in human platelet rich plasma at >65 uM concentration; outline: as §1
# [12] = Compound was tested for inhibition of ADP-induced aggregation of blood platelets in human platelet rich plasma at >78 uM concentration; outline: as §1
SMILES,"IC50 ([1]; Homo sapiens, Plasma) [µM]",also measured
O=C(O)CCCCCCCCCc1nnc(-c2ccccc2)n1-c1ccccc1,> 82,–
O=C(O)COc1cccc(CCn2cnc(-c3ccccc3)c2-c2ccccc2)c1,5,–
O=C(O)CCCCCCCn1nc(-c2ccccc2)c2ccccc2c1=O,> 84,–
O=C(O)CCCOc1ccc(-n2cnc(-c3ccccc3)c2-c2ccccc2)cc1,29.2,–
O=C(O)COc1cccc(CCc2nc(-c3cccc(Cl)c3)c(-c3cccc(Cl)c3)o2)c1,> 68,Inhibition [2]: 0%
O=C(O)CCCCCCCCOc1ncc(-c2ccccc2)c(-c2ccccc2)n1,> 79,–
O=C(O)COc1cccc(CCc2nc(-c3ccsc3)c(-c3ccsc3)o2)c1,17,–
O=C(O)CCCCCCCCc1nc(-c2ccccc2)c(-c2ccccc2)o1,6.6,–
O=C(O)COc1cccc(CCc2nc(-c3ccccc3F)c(-c3ccccc3F)o2)c1,1.4,–
O=C(O)CCCCCCCCN1C(=O)C(c2ccccc2)N(c2ccccc2)C1=O (stereo not drawn),29.4,–
O=C(O)COc1cccc(CCC(=O)NCC(c2ccccc2)c2ccccc2)c1,> 79,–
O=C(O)CCCCCCCCn1cc(-c2ccccc2)c(-c2ccccc2)n1 [listing 1 of 2 here],–,IC50 [1]: 5.8 µM
O=C(O)COc1cccc(CCc2nc(-c3ccc(Cl)cc3)c(-c3ccc(Cl)cc3)o2)c1,17.1,–
Cc1ccc(-c2nc(CCc3cccc(OCC(=O)O)c3)oc2-c2ccc(C)cc2)cc1,0.34,–
O=C(O)COc1cccc(/C=C/c2nnc(-c3ccccc3)n2-c2ccccc2)c1,2.99,–
O=C(O)COc1cccc(CCn2nc(-c3ccccc3)c(-c3ccccc3)c2-c2ccccc2)c1,24.5,–
O=C(O)COc1cccc(CCn2cc(-c3ccccc3)c(-c3ccccc3)n2)c1,0.87,–
O=C(O)CCCCCCCn1cnc(-c2ccccc2)c1-c1ccccc1,8.19,–
O=C(O)CCCCCCCn1nc(-c2ccccc2)c(-c2ccccc2)c(-c2ccccc2)c1=O,> 68,–
Cc1nc(-c2ccccc2)c(-c2ccccc2)n1CCCCCCCC(=O)O,4.4,–
O=C(O)CCCCCCCSc1cc(-c2ccccc2)c(-c2ccccc2)nn1,> 78,–
O=C(O)CCCCCCCn1nc(-c2ccccc2)c(-c2ccccc2)cc1=O,4.1,–

SMILES,"IC50 ([1]; Homo sapiens, Plasma) [µM]",also measured
O=C(O)CCCCCCCCn1nnnc1C(c1ccccc1)c1ccccc1,> 81,–
O=C(O)CCCCCCCCn1nc(-c2ccccc2)c2ccccc2c1=O,> 85,–
O=C(O)CCCCCCCSc1nnc(-c2ccccc2)c(-c2ccccc2)c1-c1ccccc1,> 65,–
O=C(O)CCCCCCCn1nnnc1C(c1ccccc1)c1ccccc1,> 84,–
O=C(O)CCCCOc1ccc(-n2cnc(-c3ccccc3)c2-c2ccccc2)cc1,> 76,Inhibition [3]: 31%
O=C(O)CCCCCCCCc1nnc(-c2ccccc2)n1-c1ccccc1,> 85,–
O=C(O)CCCCCCCCn1nc(-c2ccccc2)c(-c2ccccc2)c1-c1ccccc1,0.4,–
O=C(O)CCCCCCCCCCN(C(=O)c1ccccc1)c1ccccc1,> 84,–
O=C(O)CCCCCCCn1c(-c2ccccc2)nc(-c2ccccc2)c1-c1ccccc1,3.8,–
O=C(O)CCCCCCCCn1cnc(-c2ccccc2)c1-c1ccccc1,58.4,–
COc1ccc(-c2nc(CCc3cccc(OCC(=O)O)c3)oc2-c2ccc(OC)cc2)cc1,5.2,–
O=C(O)CCCCCCCCn1nnc(C(c2ccccc2)c2ccccc2)n1,10.7,–
O=C(O)COc1cccc(CCc2nc(-c3ccccc3)c(-c3ccccc3)[nH]2)c1,2.88,–
O=C(O)COc1cccc(CCn2nc(-c3ccccc3)n(-c3ccccc3)c2=O)c1,1.57,–
O=C(O)COc1cccc(CCn2nc(-c3ccccc3)c(-c3ccccc3)nc2=O)c1,2.1,–
O=C(O)CCCCCCCCN(C(=O)c1ccccc1)c1ccccc1,> 90,–
O=C(O)COc1cccc(-n2cnc(-c3ccccc3)c2-c2ccccc2)c1,> 82,Inhibition [4]: 18%
O=C(O)CCCCCCCc1nnc(-c2ccccc2)n1-c1ccccc1,> 88,–
O=C(O)CCCCCCCn1c(C(F)(F)F)nc(-c2ccccc2)c1-c1ccccc1,4.64,–
O=C(O)CCCCCCCSc1nnc(-c2ccccc2)c(-c2ccccc2)n1,> 74,–
O=C(O)CCCCCCCCn1nc(-c2ccccc2)c(-c2ccccc2)c(-c2ccccc2)c1=O,> 67,–
O=C(O)CCCCCCCCn1nc(-c2ccccc2)c(-c2ccccc2)nc1=O,4.9,–

SMILES,"IC50 ([1]; Homo sapiens, Plasma) [µM]",also measured
O=C(O)COc1cccc(CCc2cc(-c3ccccc3)n(-c3ccccc3)n2)c1,1.67,–
O=C(O)COc1cccc(CCc2nc(-c3ccc(F)cc3)c(-c3ccc(F)cc3)o2)c1,4.8,–
O=C(O)COc1ccc(-n2cnc(-c3ccccc3)c2-c2ccccc2)cc1,> 84,Inhibition [5]: 23%
O=C(O)CCCCCCCCn1nc(-c2ccccc2)c(-c2ccccc2)cc1=O,7.2,–
O=C(O)CCCCCCCCn1nccc1C(c1ccccc1)c1ccccc1,> 82,–
O=C(O)COc1cccc(CCc2nc(-c3ccccc3)c(-c3ccccc3)s2)c1,0.86,–
O=C(O)CCCCCCCCn1cc(-c2ccccc2)c(-c2ccccc2)nc1=O,29.7,–
O=C(O)CCCCOc1cccc(-n2cnc(-c3ccccc3)c2-c2ccccc2)c1,> 32,Inhibition [6]: 23%
O=C(O)COc1cccc(CCc2nc(-c3ccc(C(F)(F)F)cc3)c(-c3ccc(C(F)(F)F)cc3)o2)c1,> 60,Inhibition [7]: 1%
O=C(O)CCCCCCCCn1ccc(C(c2ccccc2)c2ccccc2)n1,> 80,–
O=C(O)CCCCCCCOc1ncc(-c2ccccc2)c(-c2ccccc2)n1,35.9,–
O=C(O)CCCCCCCCn1c(-c2ccccc2)nc(-c2ccccc2)c1-c1ccccc1,3.9,–
O=C(O)COc1ccc(/C=C/c2nnc(-c3ccccc3)n2-c2ccccc2)cc1,> 80,–
O=C(O)COc1cccc(CCn2nnc(C(c3ccccc3)c3ccccc3)n2)c1,3.6,–
O=C(O)COc1cccc(CCc2nnc(-c3ccccc3)n2-c2ccccc2)c1,12.7,–
O=C(O)CCCCCCCCn1cc(-c2ccccc2)c(-c2ccccc2)n1 [listing 2 of 2 here],4.5,–
O=C(O)COc1cccc(CCn2ncc(-c3ccccc3)c2-c2ccccc2)c1,0.75,–
O=C(O)CCCCCCCCn1c(=O)c2ccccc2n(-c2ccccc2)c1=O,> 81,–
O=C(O)CCCCCCCn1nc(-c2ccccc2)n(-c2ccccc2)c1=O,> 84,–
O=C(O)COc1cccc(CCC(=O)NC(c2ccccc2)c2ccccc2)c1,> 82,–
CCc1ccc(-c2nc(CCc3cccc(OCC(=O)O)c3)oc2-c2ccc(CC)cc2)cc1,28.3,–
Cc1nc(-c2ccccc2)c(-c2ccccc2)n1CCCCCCCCC(=O)O,3.04,–

SMILES,"IC50 ([1]; Homo sapiens, Plasma) [µM]",also measured
O=C(O)CCCCCCCn1cc(-c2ccccc2)c(-c2ccccc2)nc1=O,25.6,–
Cc1ccccc1-c1nc(CCc2cccc(OCC(=O)O)c2)oc1-c1ccccc1C,11.6,–
O=C(O)COc1ccc(CCc2nnc(-c3ccccc3)n2-c2ccccc2)cc1,> 80,–
O=C(O)COc1cccc(CCc2nc(-c3ccc(Br)cc3)c(-c3ccc(Br)cc3)o2)c1,12.6,–
COc1cccc(-c2nc(CCc3cccc(OCC(=O)O)c3)oc2-c2cccc(OC)c2)c1,7.2,–
O=C(O)COc1cccc(CCc2cc(-c3ccccc3)n(C(c3ccccc3)c3ccccc3)n2)c1,> 63,–
Cc1cccc(-c2nc(CCc3cccc(OCC(=O)O)c3)oc2-c2cccc(C)c2)c1,> 75,Inhibition [8]: 30%
O=C(O)COc1cccc(CCc2nc3c4ccccc4c4ccccc4c3o2)c1,> 20,inhibition at 20 µM [9]: 0%
O=C(O)CCCCCCCCn1nc(-c2ccccc2)n(-c2ccccc2)c1=O,4.1,–
O=C(O)CCCCCCCCn1cc(-c2ccccc2)c(-c2ccccc2)c1,10.3,–
O=C(O)CCCCCCCn1nc(-c2ccccc2)c(-c2ccccc2)nc1=O,7.9,–
O=C(O)CCCOc1cccc(-n2cnc(-c3ccccc3)c2-c2ccccc2)c1,< 80,Inhibition [10]: 57%
O=C(O)CCCCCCCn1nnc(C(c2ccccc2)c2ccccc2)n1,7.9,–
O=C(O)CCCCCCCCN1C(=O)NC(c2ccccc2)(c2ccccc2)C1=O,> 78,–
CSc1ccc(-c2nc(CCc3cccc(OCC(=O)O)c3)oc2-c2ccc(SC)cc2)cc1,> 65,Inhibition [11]: 32%
O=C(O)COc1cccc(Cn2cnc(-c3ccccc3)c2-c2ccccc2)c1,> 82,–
O=C(O)COc1cccc(CCn2nc(-c3ccccc3)c(-c3ccccc3)cc2=O)c1,1.9,–
O=C(O)COc1cccc(CCc2nc(-c3cccc(F)c3)c(-c3cccc(F)c3)o2)c1,17.7,–
O=C(O)CCCCCCCn1cc(-c2ccccc2)c(-c2ccccc2)n1,1.38,–
O=C(O)COc1cccc(CCc2nc(-c3cccs3)c(-c3cccs3)o2)c1,7.4,–
O=C(O)COc1cccc(CCc2nc(C3CCCCC3)c(C3CCCCC3)o2)c1,> 78,Inhibition [12]: 25%
